The record followed here is ChEMBL document CHEMBL4513216, “Probing the Open Global Health Chemical Diversity Library for Multistage-Active Starting Points for Next-Generation Antimalarials” (ACS Infect Dis, 2020).

The data set is described as follows: Toxicity liver stage against HepG2, at 10uM. The data set is classed as cell-based. Set-up: test concentration 10 uM, cell line HepG2-A16-CD81EGFP. Conditions: human, HepG2-A16-CD81EGFP cells; read-out: INHIBITION
In outline:
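Uninfected HepG2-A16-CD81EGFP cells, 3 × 10^3 per well, 1536-well, plated on prespotted compound at 10 μM final, parasite-free screening media added to match infected plates; puromycin 10 μM positive, DMSO 0.5% negative; run in parallel with 48 h PbLuc assay at 37 °C, 5% CO2; viability by CellTiter-Glo luminescence, normalized to controls.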
With `Cc1cccc(-c2noc([C@@H]3C[C@@H](O)CN3C)n2)c1`, the cytotoxicity at 10 µM was -3.54%.

On to `NC(=O)CS(=O)(=O)Cc1ccc(OCc2ccc(F)cc2)cc1`, for which the cytotoxicity at 10 µM turned out to be 4.93%.

On to `COc1cc(NC(=O)c2cccc(N(C)C)c2)cc(OC)c1`, for which the cytotoxicity at 10 µM worked out at 0.03%.

In the case of `Cc1ncc2c(n1)CCN(Cc1nc(Cc3ccccc3)no1)C2`, the cytotoxicity at 10 µM came to 0.414%.

Turning to `COc1ccc(C)cc1CN1CCN(Cc2nccn2C)CC1`, the cytotoxicity at 10 µM is 5.5%.

Take `COC(=O)c1cc(NC2CCN(CC(F)(F)F)C2=O)ccc1C` (stereo not given): the cytotoxicity at 10 µM was -0.812%.

As to `COc1cc(Cl)ccc1C(=O)NCC(=O)Nc1nccs1`, the cytotoxicity at 10 µM amounted to 6.62%.

In the case of `CCN(Cc1ccco1)C(C)c1nc(C(C)C)no1` (stereo not given), the cytotoxicity at 10 µM was 15.6%.

`CCOc1ccccc1C(=O)N(C)C(C)c1ccc(S(C)(=O)=O)cc1` (stereo not given): the cytotoxicity at 10 µM was 12.9%.

As to `O=C(c1csc(-c2ccco2)n1)N1CCOc2ncccc21`, the cytotoxicity at 10 µM was determined as 10.2%.

Take `N#Cc1ccc(N2CCCC2Cn2cccn2)nc1` (stereo not given): the cytotoxicity at 10 µM stood at 6.55%.

In the case of `CCNC(=O)NC(C)(C)C(=O)NCc1cccc(N2CC=CC2)c1`, the cytotoxicity at 10 µM turned out to be 7.35%.

Consider `CC(=O)Nc1cc(C(=O)Nc2cc(CC(C)(C)C)nn2C)ccc1F`, for which the cytotoxicity at 10 µM stood at 0.388%.

On to `CC(Oc1ccc(S(C)(=O)=O)cc1)C(=O)NC(N)=O` (stereo not given), for which the cytotoxicity at 10 µM is -5.69%.

On to `Cc1cc(NC(=O)NCCc2ccc(S(N)(=O)=O)cc2)n(C)n1`, for which the cytotoxicity at 10 µM was -3.39%.

As to `CNC(=O)CN(C)Cc1ccc(F)cc1Cl`, the cytotoxicity at 10 µM was -2.9%.

As to `Cc1c(C(=O)NCCC(=O)N2CCOCC2)sc2ccc(F)cc12`, the cytotoxicity at 10 µM was 4.5%.

For the compound `CC(C)(C)c1noc(CCCC(=O)N2CCCC(c3ccn[nH]3)C2)n1` (stereo not given), the cytotoxicity at 10 µM was -14.2%.

For `CC(C)Nc1ccnc(-c2ccnc3c2ccn3C)n1`, the cytotoxicity at 10 µM is -5.2%.

For `COCCc1noc(-c2ccc(-c3cc[nH]n3)nc2)n1`, the cytotoxicity at 10 µM is -2.79%.

Consider `c1csc(-c2noc(COCC3CCCO3)n2)c1` (stereo not given), for which the cytotoxicity at 10 µM was -1.62%.

For `O=C1CCCCN1CC(=O)N1CCCC(c2ccccc2)C1` (stereo not given), the cytotoxicity at 10 µM is -1.05%.

As to `Cc1ccc(CCNc2ncnc3sc4c(c23)CCNC4)o1`, the cytotoxicity at 10 µM came out at 3.94%.

For `Cc1cccc2nc(-c3nc4c([nH]3)CCCNC4=O)cn12`, the cytotoxicity at 10 µM was 3.67%.

`COC(C)(C)CC(C)NCc1nncn1C1CCCCC1` (stereo not given): the cytotoxicity at 10 µM is -2.87%.

As to `O=C(CN1C(=O)CCNC1=O)N1CCOC(c2ccc(F)cc2)C1` (stereo not given), the cytotoxicity at 10 µM was determined as 5.11%.

Turning to `O=C1CC2(CCCC2)CN1CCOc1ccc(F)cc1`, the cytotoxicity at 10 µM came out at 1.05%.

With `Cc1cc(C(=O)N2CCCC3(C=Cc4ccccc4O3)CC2)cc(=O)[nH]1` (stereo not given), the cytotoxicity at 10 µM came to 8.06%.

In the case of `CCNC(=O)[C@@H]1C[C@H](N)CN1c1cc(C(F)(F)F)nc(N(C)C)n1`, the cytotoxicity at 10 µM is -14.1%.

On to `COCCN(Cc1sccc1C)C(=O)C1CCCN(C(N)=O)C1` (stereo not given), for which the cytotoxicity at 10 µM was -4.7%.

In the case of `O=C(NC1CC1)C1CNCCN1C(=O)CCc1ccc2c(c1)OCO2` (stereo not given), the cytotoxicity at 10 µM was -0.766%.

Turning to `CC(C)n1cnnc1CN(C)Cc1cnc(-c2cccs2)nc1`, the cytotoxicity at 10 µM is 8.55%.

With `COc1ccccc1C1CCN(C(=O)CN2C(=O)OC(C)(C)C2=O)CC1`, the cytotoxicity at 10 µM was 8.12%.

Take `COc1c(-c2ccc(O)cc2)oc2cc(O)cc(O)c2c1=O` [ISOKAEMPFERIDE]: the cytotoxicity at 10 µM is 7.8%.

In the case of `CCCNC(=O)C(C)Nc1ccc(OCC)cc1` (stereo not given) [PROPETAMIDE], the cytotoxicity at 10 µM was found to be 8.84%.
